Results reported in ChEMBL document CHEMBL3860041, “Synthesis, biological evaluation and molecular modeling study of some new methoxylated 2-benzylthio-quinazoline-4(3H)-ones as nonclassical antifolates” (Bioorg Med Chem Lett, 2016).

Columns and labels:
Format in all cases: functional
[1] = Growth inhibition of human RXF393 cells at 10 uM after 48 hrs by SRB assay relative to control; settings: RXF 393, 48 h, read-out: GI
Outline: (§1)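 NCI 60-cell-line panel, nine tumor subpanels; compounds tested at a single dose of 10 μM in the primary screen.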

[2] = Growth inhibition of human ACHN cells at 10 uM after 48 hrs by SRB assay relative to control; settings: read-out: GI; outline: as §1
[3] = Growth inhibition of human SNB75 cells at 10 uM after 48 hrs by SRB assay relative to control; settings: SNB-75, 48 h, read-out: GI
Outline: (§2)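 Primary screen across the full NCI 60 human tumour cell line panel, which covers nine tumour subpanels. A single dose of 10 μM was applied to each line, and growth was recorded for each cell line.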

[4] = Growth inhibition of human BT549 cells at 10 uM after 48 hrs by SRB assay relative to control; settings: BT-549, 48 h, read-out: GI; outline: as §1
[5] = Growth inhibition of human SK-MEL-2 cells at 10 uM after 48 hrs by SRB assay relative to control; settings: SK-MEL-2, 48 h, read-out: GI; outline: as §2
[6] = Growth inhibition of human LOXIMVI cells at 10 uM after 48 hrs by SRB assay relative to control; settings: LOX IMVI, read-out: GI; outline: as §1
[7] = Growth inhibition of human T47D cells at 10 uM after 48 hrs by SRB assay relative to control; settings: read-out: GI; outline: as §2
[8] = Growth inhibition of human HL-60(TB) cells at 10 uM after 48 hrs by SRB assay relative to control; settings: HL-60, 48 h, read-out: GI
Outline: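 NCI disease-oriented human tumour cell line screen: primary single-dose assay at 10 μM across the full 60-cell-line panel spanning nine tumour subpanels.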

[9] = Growth inhibition of human A549 cells at 10 uM after 48 hrs by SRB assay relative to control; settings: A549, 48 h, read-out: GI; outline: as §1
[10] = Growth inhibition of human HCT116 cells at 10 uM after 48 hrs by SRB assay relative to control; settings: HCT-116, 48 h, read-out: GI; outline: as §1
[11] = Growth inhibition of human SN12C cells at 10 uM after 48 hrs by SRB assay relative to control; settings: read-out: GI; outline: as §2
[12] = Growth inhibition of human SR cells at 10 uM after 48 hrs by SRB assay relative to control; settings: read-out: GI; outline: as §2
[13] = Growth inhibition of human NCI-H23 cells at 10 uM after 48 hrs by SRB assay relative to control; settings: NCI-H23, 48 h, read-out: GI; outline: as §1
[14] = Growth inhibition of human COLO205 cells at 10 uM after 48 hrs by SRB assay relative to control; settings: COLO 205, 48 h, read-out: GI; outline: as §1
[15] = Growth inhibition of human OVCAR4 cells at 10 uM after 48 hrs by SRB assay relative to control; settings: OVCAR-4, 48 h, read-out: GI; outline: as §1
[16] = Growth inhibition of human Hs 578T cells at 10 uM after 48 hrs by SRB assay relative to control; settings: read-out: GI; outline: as §1
[17] = Growth inhibition of human SF268 cells at 10 uM after 48 hrs by SRB assay relative to control; settings: SF-268, 48 h, read-out: GI; outline: as §1
[18] = Growth inhibition of human NCI/ADR-RES cells at 10 uM after 48 hrs by SRB assay relative to control; settings: read-out: GI; outline: as §1
[19] = Growth inhibition of human MDA-MB-468 cells at 10 uM after 48 hrs by SRB assay relative to control; settings: MDA-MB-468, 48 h, read-out: GI; outline: as §1
[20] = Growth inhibition of human UO31 cells at 10 uM after 48 hrs by SRB assay relative to control; settings: UO-31, 48 h, read-out: GI; outline: as §2
[21] = Growth inhibition of human K562 cells at 10 uM after 48 hrs by SRB assay relative to control; settings: K562, 48 h, read-out: GI; outline: as §1
[22] = Growth inhibition of human MALME-3M cells at 10 uM after 48 hrs by SRB assay relative to control; settings: read-out: GI; outline: as §1
[23] = Growth inhibition of human SKOV3 cells at 10 uM after 48 hrs by SRB assay relative to control; settings: SK-OV-3, 48 h, read-out: GI; outline: as §2
[24] = Growth inhibition of human A498 cells at 10 uM after 48 hrs by SRB assay relative to control; settings: A498, 48 h, read-out: GI; outline: as §1
[25] = Growth inhibition of human HOP62 cells at 10 uM after 48 hrs by SRB assay relative to control; settings: HOP-62, 48 h, read-out: GI; outline: as §1
[26] = Growth inhibition of human UACC257 cells at 10 uM after 48 hrs by SRB assay relative to control; settings: UACC-257, 48 h, read-out: GI; outline: as §2
[27] = Growth inhibition of human 786-0 cells at 10 uM after 48 hrs by SRB assay relative to control; settings: 786-0, 48 h, read-out: GI; outline: as §1
[28] = Growth inhibition of human OVCAR5 cells at 10 uM after 48 hrs by SRB assay relative to control; settings: OVCAR-5, 48 h, read-out: GI; outline: as §1
[29] = Growth inhibition of human MOLT4 cells at 10 uM after 48 hrs by SRB assay relative to control; settings: MOLT-4, 48 h, read-out: GI; outline: as §1
[30] = Growth inhibition of human SK-MEL-5 cells at 10 uM after 48 hrs by SRB assay relative to control; settings: SK-MEL-5, 48 h, read-out: GI; outline: as §2
Leukemia cell = test: Potency index, ratio of 5-fluorouracil GI50 to compound GI50 for human leukemia cells
Outline: (§3)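 GI50 for each cell line came from NCI panel testing over a 5-log dose range, with 5-fluorouracil tested alongside as the reference drug. The index relates the 5-fluorouracil GI50 to the compound GI50 within each tumour subpanel.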

[31] = Growth inhibition of human CNS cancer cells after 48 hrs by SRB assay; settings: Cancer cell lines
Outline: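 Five-log dose range against NCI tumor cell lines, monitoring GI50, TGI and LC50 for each cell line; MG-MID values derived across the panel; 5-fluorouracil positive control.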

[32] = Growth inhibition of human ovarian cancer cells after 48 hrs by SRB assay; settings: Cancer cell lines
Outline: (§4)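 Follow-up NCI panel testing over a 5-log dose range for each cell line. GI50, TGI and LC50 were monitored, with 5-fluorouracil run as the positive control. Values are grouped by tumour subpanel.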

Cancer cell lines = test: Potency index, ratio of 5-fluorouracil GI50 to compound GI50 for human CNS cancer cells; outline: as §3
[33] = Growth inhibition of human colon cancer cells after 48 hrs by SRB assay; settings: Cancer cell lines; outline: as §4
[34] = Growth inhibition of human non-small cell lung cancer cells after 48 hrs by SRB assay; settings: Cancer cell lines; outline: as §4

COc1ccc(-n2c(SCc3cc(OC)c(OC)c(OC)c3)nc3ccc(Cl)cc3c2=O)cc1
inhibition of growth at 10 µM [1]: 25.9%
inhibition of growth at 10 µM [2]: 16.4%
inhibition of growth at 10 µM [3]: < 10%
inhibition of growth at 10 µM [4]: < 10%
inhibition of growth at 10 µM [5]: < 10%
inhibition of growth at 10 µM [6]: 18%
inhibition of growth at 10 µM [7]: 23.9%
inhibition of growth at 10 µM [8]: < 10%
inhibition of growth at 10 µM [9]: 20.2%
inhibition of growth at 10 µM [10]: 33.3%
inhibition of growth at 10 µM [11]: 18.3%
inhibition of growth at 10 µM [12]: < 10%
inhibition of growth at 10 µM [13]: 20.2%
inhibition of growth at 10 µM [14]: < 10%
inhibition of growth at 10 µM [15]: 28.3%
inhibition of growth at 10 µM [16]: 13.9%
inhibition of growth at 10 µM [17]: 15.2%
inhibition of growth at 10 µM [18]: 10.7%
inhibition of growth at 10 µM [19]: 13.4%
inhibition of growth at 10 µM [20]: 52.1%
inhibition of growth at 10 µM [21]: 28.6%
inhibition of growth at 10 µM [22]: < 10%
inhibition of growth at 10 µM [23]: < 10%
inhibition of growth at 10 µM [24]: 49.1%
inhibition of growth at 10 µM [25]: < 10%
inhibition of growth at 10 µM [26]: 11.2%
inhibition of growth at 10 µM [27]: < 10%
inhibition of growth at 10 µM [28]: 10.5%
inhibition of growth at 10 µM [29]: 27.6%
inhibition of growth at 10 µM [30]: 15.1%

COc1cc2nc(SCc3cc(OC)c(OC)c(OC)c3)n(-c3ccccc3OC)c(=O)c2cc1OC
inhibition of growth at 10 µM [1]: 22%
inhibition of growth at 10 µM [2]: 11.5%
inhibition of growth at 10 µM [3]: 37.2%
inhibition of growth at 10 µM [4]: 12.5%
inhibition of growth at 10 µM [5]: < 10%
inhibition of growth at 10 µM [6]: 22.7%
inhibition of growth at 10 µM [7]: 11.4%
inhibition of growth at 10 µM [9]: 12%
inhibition of growth at 10 µM [10]: 12%
inhibition of growth at 10 µM [11]: < 10%
inhibition of growth at 10 µM [12]: 76.2%
inhibition of growth at 10 µM [13]: 20.1%
inhibition of growth at 10 µM [14]: < 10%
inhibition of growth at 10 µM [15]: 16.9%
inhibition of growth at 10 µM [16]: 39.2%
inhibition of growth at 10 µM [17]: 30.1%
inhibition of growth at 10 µM [18]: 37.1%
inhibition of growth at 10 µM [19]: 23%
inhibition of growth at 10 µM [20]: 63.7%
inhibition of growth at 10 µM [21]: 72.7%
inhibition of growth at 10 µM [22]: 37%
inhibition of growth at 10 µM [23]: < 10%
inhibition of growth at 10 µM [24]: 74.6%
inhibition of growth at 10 µM [25]: < 10%
inhibition of growth at 10 µM [26]: < 10%
inhibition of growth at 10 µM [27]: < 10%
inhibition of growth at 10 µM [28]: 11%
inhibition of growth at 10 µM [29]: 53.2%
inhibition of growth at 10 µM [30]: < 10%

COc1ccc(-n2c(SCc3cc(OC)c(OC)c(OC)c3)nc3ccc(C)cc3c2=O)c(OC)c1
RatioGI50 (Leukemia cell): 2 - 10
inhibition of growth at 10 µM [1]: 80.4%
inhibition of growth at 10 µM [2]: 55.1%
GI50 [31]: 9.6 µM
LC50 (lethal concentration, 50% net cell kill) [31]: > 100 µM
TGI [31]: 84.6 µM
GI50 [32]: 5.1 µM
LC50 (50% lethal concentration) [32]: > 100 µM
TGI [32]: 86.7 µM
inhibition of growth at 10 µM [3]: 70.4%
inhibition of growth at 10 µM [4]: 67.9%
inhibition of growth at 10 µM [5]: < 10%
inhibition of growth at 10 µM [6]: 68.4%
inhibition of growth at 10 µM [7]: 66.9%
RatioGI50 (Cancer cell lines): 2 - 10
inhibition of growth at 10 µM [9]: 81.1%
inhibition of growth at 10 µM [10]: 81.9%
inhibition of growth at 10 µM [11]: 54.8%
inhibition of growth at 10 µM [12]: 92.3%
inhibition of growth at 10 µM [13]: 82.2%
GI50 [33]: 4.4 µM
LC50 [33]: > 100 µM
TGI [33]: 87.4 µM
inhibition of growth at 10 µM [15]: 42.6%
inhibition of growth at 10 µM [16]: 93.3%
inhibition of growth at 10 µM [17]: 55.9%
inhibition of growth at 10 µM [18]: 98.6%
inhibition of growth at 10 µM [19]: 83%
GI50 [34]: 17.7 µM
LC50 (concentration killing 50% of cells) [34]: > 100 µM
TGI [34]: 96.5 µM
inhibition of growth at 10 µM [20]: 81.8%
inhibition of growth at 10 µM [21]: 85.6%
inhibition of growth at 10 µM [22]: 74.5%
inhibition of growth at 10 µM [23]: 54.7%
inhibition of growth at 10 µM [25]: 52.6%
inhibition of growth at 10 µM [26]: < 10%
inhibition of growth at 10 µM [27]: 70.4%
inhibition of growth at 10 µM [28]: 56.8%
inhibition of growth at 10 µM [29]: 88.7%
inhibition of growth at 10 µM [30]: 82.4%
